Here are results for 19 compounds from ChEMBL document CHEMBL4480463, “Quassinoids from Picrasma quassioides and Their Neuroprotective Effects” (2019).

Activity calls are given as the source filed them. The calls are words filed in the database; no cut-off is given here.

The subject of assay [1] is SH-SY5Y. Nature of the assay: Inhibition of H2O2-induced apoptosis in human SH-SY5Y cells assessed as viable cells at 25 uM preincubated for 1 hr followed by H2O2-stimulation and measured after 4 hrs by Annexin V-FITC/propidium iodide staining-based flow cytometric analysis (reference value: 50.7%). The format is functional. To be noted: read-out: Activity. Background: Flow cytometry measures light scatter and fluorescence of single cells or particles in a stream.

Assay [2] deals with SH-SY5Y. Kind of assay: Inhibition of H2O2-induced apoptosis in human SH-SY5Y cells assessed as late apoptotic cells at 25 uM preincubated for 1 hr followed by H2O2-stimulation and measured after 4 hrs by Annexin V-FITC/propidium iodide staining-based flow cytometric analysis (reference value: 24.9%). The format is functional. More on the design: scale not given: the % may be the effect or the level left.

Assay [3] has as its system SH-SY5Y. Nature of the assay: Neuroprotective activity against H2O2-induced cytotoxicity in human SH-SY5Y cells at 25 uM preincubated for 1 hr followed by H2O2-stimulation and measured after 4 hrs by MTT assay. The assay is classed as functional, cell-based. The method, boiled down: (§1)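 SH-SY5Y cells preincubated with compound (25, 50 or 100 μM) for 1 h, then exposed to 300 μM H2O2 for 4 h. Viability read by MTT assay. Trolox served as positive control.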
(In general: Tetrazolium dyes change colour on reduction, which living cells bring about.)

Assay [4] concerns SH-SY5Y. Kind of assay: Inhibition of H2O2-induced apoptosis in human SH-SY5Y cells assessed as necrotic cells at 25 uM preincubated for 1 hr followed by H2O2-stimulation and measured after 4 hrs by Annexin V-FITC/propidium iodide staining-based flow cytometric analysis (reference value: 22.2%). The assay is classed as functional. More on the design: scale not given: the % may be the effect or the level left.

The test system of assay [5] is SH-SY5Y. Kind of assay: Inhibition of H2O2-induced apoptosis in human SH-SY5Y cells assessed as early apoptotic cells at 25 uM preincubated for 1 hr followed by H2O2-stimulation and measured after 4 hrs by Annexin V-FITC/propidium iodide staining-based flow cytometric analysis (reference value: 2.25%). The assay is classed as functional. The arrangement: scale not given: the % may be the effect or the level left.

Assay [6] deals with SH-SY5Y. Kind of assay: Neuroprotective activity against H2O2-induced cytotoxicity in human SH-SY5Y cells at 25 to 100 uM preincubated for 1 hr followed by H2O2-stimulation and measured after 4 hrs by MTT assay. The assay is classed as functional, cell-based. The gist of the method:
as §1

The subject of assay [7] is SH-SY5Y. Kind of assay: Inhibition of H2O2-induced apoptosis in human SH-SY5Y cells assessed as decrease in caspase-3 activity at 25 uM. The assay is classed as functional, cell-based. The method, boiled down: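 SH-SY5Y cells exposed to H2O2 with or without test compound; caspase-3 activity in the cells quantified with a commercial caspase-3 activity assay kit; data given as means ± SDs.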

As to `COC1=C[C@@H](C)[C@@H]2C[C@H]3OC(=O)C[C@H]4C(CO)=C(OC)C(=O)[C@H]([C@@]2(C)C1=O)[C@@]34C`, the viability at 25 µM in assay [1] came to 76.8%. For the same compound, the results for the Activity in assay [2], in assay [4] and in assay [5] were 13%, 7.31% and 2.96%, respectively. For the same compound, the result in assay [3] was Active.

In the case of `COC1=C[C@@H](C)[C@@H]2C[C@H]3OC(=O)C[C@H]4[C@](C)(O)[C@@H]5OCO[C@H]5[C@H]([C@@]2(C)C1=O)[C@@]34C`, the outcome in assay [6] was Active.

As to `COC1=C[C@@H](C)[C@@H]2C[C@H]3OC(=O)C[C@H]4[C@@H](C)[C@H](O)C(=O)[C@H]([C@@]2(C)C1=O)[C@@]34C`, the result in assay [6] was inactive.

For the compound `COC1=C[C@@H](C)[C@@H]2C[C@H]3O[C@@H](O[C@@H]4O[C@H](CO)[C@@H](O)[C@H](O)[C@H]4O)C[C@@H]4[C@@]3(C)[C@H]([C@H](O)C(=O)[C@@]4(C)OC(C)=O)[C@@]2(C)C1=O`, in assay [6], the outcome was inactive.

`COC1=C[C@@H](C)[C@@H]2C[C@H]3OC(=O)C=C4C(C)=C(OC)C(=O)[C@@H]([C@]43C)[C@@]2(C)C1=O`: the outcome in assay [6] was Active.

As to `COC1=C[C@@H](C)[C@@H]2C[C@H]3OC(=O)C[C@H]4[C@@H](C)[C@@H](O)C(=O)[C@H]([C@@]2(C)C1=O)[C@@]34C`, the outcome in assay [6] was inactive.

Turning to `COC1=C(C)[C@@H]2CC(=O)O[C@@H]3C[C@H]4[C@H](C)C[C@H](O)C(=O)[C@]4(C)[C@@H](C1=O)[C@@]32C`, in assay [6], the result was Active.

In the case of `COC1=C[C@@H](C)[C@@H]2C[C@H]3O[C@@H](O[C@@H]4O[C@H](CO)[C@@H](O)[C@H](O)[C@H]4O)C[C@@H]4[C@@]3(C)[C@H]([C@H](O)C(=O)[C@@]4(C)O)[C@@]2(C)C1=O`, in assay [6], the result was inactive.

With `COC1=C[C@@H](C)[C@@H]2C[C@H]3OC(=O)C[C@@]4(O)C(C)=C(OC)C(=O)[C@H]([C@@]2(C)C1=O)[C@@]34C`, the viability at 25 µM in assay [1] is 72.1%. In addition, the values for the Activity in assay [2], in assay [4] and in assay [5] were 13.4%, 11.3% and 3.18%, respectively. Also, the outcome in assay [3] was Active.

`COC1=C[C@@H](C)[C@@H]2C[C@H]3OC(=O)C[C@H]4[C@](C)(O)[C@H](OC)[C@@H](O)[C@H]([C@@]2(C)C1=O)[C@@]34C`: in assay [6], the result was Active.

Turning to `COC1=C[C@@H](C)[C@@H]2C[C@H]3OC(=O)C[C@H]4C(C)=C(OC)C(=O)[C@H]([C@@]2(C)C1=O)[C@@]34C` [QUASSIN], in assay [1], the viability at 25 µM turned out to be 73.1%. Also, the Activity in assay [2] is 13.7%; in assay [4], 10.7%; in assay [5] it was 2.45%. In addition, the result in assay [3] was Active.

For the compound `COC1=C[C@@H](C)[C@@H]2C[C@H]3OC(=O)C[C@H]4[C@@H](C)[C@@H]5OCO[C@H]5[C@H]([C@@]2(C)C1=O)[C@@]34C`, the result in assay [6] was Active.

`COC1=C[C@@H](C)[C@@H]2C[C@H]3OC(=O)C[C@@]4(O)[C@@H](C)[C@H](OC)[C@@H](O)[C@H]([C@@]2(C)C1=O)[C@@]34C`: the result in assay [6] was Active.

Consider `COC1=C[C@@H](C)[C@@H]2C[C@H]3O[C@@H](O[C@@H]4O[C@H](CO)[C@@H](O)[C@H](O)[C@H]4O)C[C@H]4C(C)=C(OC)C(=O)[C@H]([C@@]2(C)C1=O)[C@@]34C` [PICRASINOSIDE B], for which, in assay [1], the viability at 25 µM is 82.2%. Further, the Activity in assay [2] stood at 8.55%; in assay [4] it was 7.43%; in assay [5], 1.86%. For the same compound, the outcome in assay [3] and in assay [7] was Active.

For `COC1=C[C@@H](C)[C@@H]2C[C@H]3OC(=O)C=C4[C@@H](C)[C@@H]5OCO[C@H]5[C@@H]([C@]43C)[C@@]2(C)C1=O`, in assay [6], the result was inactive.

Turning to `COC1=C[C@@H](C)[C@@H]2C[C@H]3OC(=O)C[C@H]4[C@](C)(O)[C@@H](O)C(=O)[C@H]([C@@]2(C)C1=O)[C@@]34C`, the result in assay [6] was inactive.

Take `COC1=C[C@@H](C)[C@@H]2C[C@H]3O[C@@H](O[C@@H]4O[C@H](CO)[C@@H](O)[C@H](O)[C@H]4O)C[C@H]4[C@](C)(O)[C@H](OC)[C@@H](O)[C@H]([C@@]2(C)C1=O)[C@@]34C`: the result in assay [6] was Active.

For the compound `COC1=C[C@@H](C)[C@@H]2C[C@H]3O[C@@H](O[C@@H]4O[C@H](CO)[C@@H](O)[C@H](O)[C@H]4O)C[C@H]4[C@@H](C)[C@H](OC)[C@@H](O)[C@H]([C@@]2(C)C1=O)[C@@]34C`, in assay [6], the outcome was Active.

For the compound `COC1=C[C@@H](C)[C@@H]2C[C@H]3OC(=O)C[C@H]4[C@@H](C)[C@H](OC)[C@@H](OC(=O)c5cc(OC)c6c(c5)OCO6)[C@H]([C@@]2(C)C1=O)[C@@]34C`, in assay [1], the viability at 25 µM came out at 79.8%. The Activity is reported as 10.1% in assay [2], 7.89% in assay [4] and 2.2% in assay [5]. Also, the outcome in assay [3] and in assay [7] was Active.
